Experimental data taken from ChEMBL document CHEMBL1208682, “New quinoline derivatives: synthesis and investigation of antibacterial and antituberculosis properties” (2010).
Converted amounts (≈) assume the structure as drawn.

Columns and labels:
Format in all cases: functional
Klebsiella pneumoniae = assay: Antibacterial activity against recultured Klebsiella pneumoniae after 3 to 4 days by serial plate dilution method; settings: for MIC: Klebsiella pneumoniae
[1] = test system: Mycobacterium tuberculosis; assay: Antituberculosis activity against Mycobacterium tuberculosis H37Rv ATCC 27294 after 7 days using resazurin dye by broth microdilution assay; settings: H37Rv ATCC 27294, 168 h
Method in brief: (§1)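 M. tuberculosis H37Rv grown in Middlebrook 7H9 with 10% OADC and 0.5% glycerol, adjusted to McFarland 1.0. Compounds were dissolved in DMF as stocks and tested at final levels of 1.56, 3.12, 6.25, 12.5, 25 and 50 in 96-well REMA. Controls were DMF-only, growth, rifampicin and isoniazid. After 7 days at 37 °C, 0.01% resazurin was added for 24 h and the colour change read.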

Escherichia coli = assay: Antibacterial activity against Escherichia coli ATCC 25922 after 3 to 4 days by serial plate dilution method; settings: for MIC: Escherichia coli, ATCC 25922
Staphylococcus aureus = assay: Antibacterial activity against Staphylococcus aureus ATCC 25923 after 3 to 4 days by serial plate dilution method; settings: for MIC: Staphylococcus aureus, ATCC 25923
Pseudomonas aeruginosa = assay: Antibacterial activity against Pseudomonas aeruginosa ATCC 27853 after 3 to 4 days by serial plate dilution method; settings: for MIC: Pseudomonas aeruginosa, ATCC 27853
[2] = test system: Mycobacterium tuberculosis; assay: Antituberculosis activity against Mycobacterium tuberculosis at MIC concentration after 7 days using resazurin dye by broth microdilution assay; method in brief: as §1

SMILES | diameter of the inhibition zone (DIZ) (Klebsiella pneumoniae) [mm] | MIC (Klebsiella pneumoniae) [µg/mL] | MIC [1] [µM] | diameter of the inhibition zone (DIZ) (Escherichia coli) [mm] | MIC (Escherichia coli) [µg/mL] | diameter of the inhibition zone (DIZ) (Staphylococcus aureus) [mm] | MIC (Staphylococcus aureus) [µg/mL] | diameter of the inhibition zone (DIZ) (Pseudomonas aeruginosa) [mm] | MIC (Pseudomonas aeruginosa) [µg/mL] | inhibition (INH) [2] [%]
Oc1cc(F)ccc1/C=N/Nc1cc(C(F)(F)F)nc2c(C(F)(F)F)cccc12 | 13 | 12.5 (≈ 30 µM) | > 50 | 22 | 6.25 (≈ 15 µM) | 13 | 12.5 (≈ 30 µM) | 12 | 12.5 (≈ 30 µM) | –
FC(F)C(F)(F)Oc1cccc(/C=N/Nc2cc(C(F)(F)F)nc3c(C(F)(F)F)cccc23)c1 | 18 | 6.25 (≈ 12.5 µM) | 12.5 (≈ 6.24 µg/mL) | 21 | 6.25 (≈ 12.5 µM) | 22 | 6.25 (≈ 12.5 µM) | 26 | 6.25 (≈ 12.5 µM) | <90
COc1ccc(/C=N/Nc2cc(C(F)(F)F)nc3c(C(F)(F)F)cccc23)cc1O | 12 | 12.5 (≈ 29.1 µM) | 12.5 (≈ 5.37 µg/mL) | 13 | 12.5 (≈ 29.1 µM) | 14 | 12.5 (≈ 29.1 µM) | 15 | 12.5 (≈ 29.1 µM) | <90
COc1ccc(/C=N/Nc2cc(C(F)(F)F)nc3c(C(F)(F)F)cccc23)c(F)c1 | 22 | 6.25 (≈ 14.5 µM) | 6.25 (≈ 2.7 µg/mL) | 25 | 6.25 (≈ 14.5 µM) | 23 | 6.25 (≈ 14.5 µM) | 24 | 6.25 (≈ 14.5 µM) | 95
FC(F)(F)c1cc(N/N=C/c2cccs2)c2cccc(C(F)(F)F)c2n1 | <10 | 50 (≈ 128 µM) | > 50 | <10 | 50 (≈ 128 µM) | <10 | 50 (≈ 128 µM) | <10 | 50 (≈ 128 µM) | –
FC(F)(F)c1cc(N/N=C/c2cccnc2)c2cccc(C(F)(F)F)c2n1 | 20 | 6.25 (≈ 16.3 µM) | 12.5 (≈ 4.8 µg/mL) | 24 | 6.25 (≈ 16.3 µM) | 22 | 6.25 (≈ 16.3 µM) | 25 | 6.25 (≈ 16.3 µM) | <90
FC(F)(F)c1cc(N/N=C/C2CCCCC2)c2cccc(C(F)(F)F)c2n1 | 19 | 6.25 (≈ 16.1 µM) | 6.25 (≈ 2.43 µg/mL) | 25 | 6.25 (≈ 16.1 µM) | 24 | 6.25 (≈ 16.1 µM) | 23 | 6.25 (≈ 16.1 µM) | 95
FC(F)(F)Oc1cccc(/C=N/Nc2cc(C(F)(F)F)nc3c(C(F)(F)F)cccc23)c1 | 20 | 6.25 (≈ 13.4 µM) | 12.5 (≈ 5.84 µg/mL) | 24 | 6.25 (≈ 13.4 µM) | 21 | 6.25 (≈ 13.4 µM) | 26 | 6.25 (≈ 13.4 µM) | <90
CCCCCCC/C=N/Nc1cc(C(F)(F)F)nc2c(C(F)(F)F)cccc12 | 12 | 12.5 (≈ 30.8 µM) | 6.25 (≈ 2.53 µg/mL) | 24 | 6.25 (≈ 15.4 µM) | 12 | 12.5 (≈ 30.8 µM) | 14 | 12.5 (≈ 30.8 µM) | 95
FC(F)(F)c1cc(N/N=C/c2cocc2Br)c2cccc(C(F)(F)F)c2n1 | <10 | 50 (≈ 111 µM) | > 50 | <10 | 50 (≈ 111 µM) | <10 | 50 (≈ 111 µM) | <10 | 50 (≈ 111 µM) | –
FC(F)(F)c1cc(N/N=C/c2c[nH]cn2)c2cccc(C(F)(F)F)c2n1 | 18 | 6.25 (≈ 16.7 µM) | 3.12 (≈ 1.16 µg/mL) | 25 | 6.25 (≈ 16.7 µM) | 24 | 6.25 (≈ 16.7 µM) | 23 | 6.25 (≈ 16.7 µM) | 99
Cn1cc(Cl)c(/C=N/Nc2cc(C(F)(F)F)nc3c(C(F)(F)F)cccc23)n1 | 18 | 6.25 (≈ 14.8 µM) | 6.25 (≈ 2.64 µg/mL) | 24 | 6.25 (≈ 14.8 µM) | 22 | 6.25 (≈ 14.8 µM) | 28 | 6.25 (≈ 14.8 µM) | 95
FC(F)(F)c1cc(N/N=C/c2ccc3c(c2)CCO3)c2cccc(C(F)(F)F)c2n1 | 12 | 12.5 (≈ 29.4 µM) | 25 (≈ 10.6 µg/mL) | 21 | 6.25 (≈ 14.7 µM) | 14 | 12.5 (≈ 29.4 µM) | 15 | 12.5 (≈ 29.4 µM) | –
CC(=O)OCc1ccc(/C=N/Nc2cc(C(F)(F)F)nc3c(C(F)(F)F)cccc23)o1 | 11 | 12.5 (≈ 28.1 µM) | > 50 | 20 | 6.25 (≈ 14 µM) | 10 | 12.5 (≈ 28.1 µM) | 14 | 12.5 (≈ 28.1 µM) | –
COc1ccc2[nH]cc(/C=N/Nc3cc(C(F)(F)F)nc4c(C(F)(F)F)cccc34)c2c1 | 20 | 6.25 (≈ 13.8 µM) | 25 (≈ 11.3 µg/mL) | 23 | 6.25 (≈ 13.8 µM) | 22 | 6.25 (≈ 13.8 µM) | 25 | 6.25 (≈ 13.8 µM) | –
N#Cc1cccc(NC(=O)NNc2cc(C(F)(F)F)nc3c(C(F)(F)F)cccc23)c1 | <10 | 50 (≈ 114 µM) | 25 (≈ 11 µg/mL) | <10 | 50 (≈ 114 µM) | <10 | 50 (≈ 114 µM) | <10 | 50 (≈ 114 µM) | –
CCCCCNC(=O)NNc1cc(C(F)(F)F)nc2c(C(F)(F)F)cccc12 | <10 | 50 (≈ 122 µM) | 25 (≈ 10.2 µg/mL) | 10 | 12.5 (≈ 30.6 µM) | 10 | 12.5 (≈ 30.6 µM) | 14 | 12.5 (≈ 30.6 µM) | –
Fc1ccccc1NC(=S)NNc1cc(C(F)(F)F)nc2c(C(F)(F)F)cccc12 | <10 | 50 (≈ 112 µM) | > 50 | <10 | 50 (≈ 112 µM) | <10 | 50 (≈ 112 µM) | <10 | 50 (≈ 112 µM) | –
COCCNC(=S)NNc1cc(C(F)(F)F)nc2c(C(F)(F)F)cccc12 | <10 | 50 (≈ 121 µM) | 25 (≈ 10.3 µg/mL) | 10 | 12.5 (≈ 30.3 µM) | 11 | 12.5 (≈ 30.3 µM) | 12 | 12.5 (≈ 30.3 µM) | –
CC1=NN(c2cc(C(F)(F)F)nc3c(C(F)(F)F)cccc23)C(=O)C1 | 20 | 6.25 (≈ 17.3 µM) | – | 22 | 6.25 (≈ 17.3 µM) | 24 | 6.25 (≈ 17.3 µM) | 25 | 6.25 (≈ 17.3 µM) | –
O=C1CC(CCc2ccc3c(c2)OCO3)=NN1c1cc(C(F)(F)F)nc2c(C(F)(F)F)cccc12 | 22 | 6.25 (≈ 12.6 µM) | – | 21 | 6.25 (≈ 12.6 µM) | 22 | 6.25 (≈ 12.6 µM) | 24 | 6.25 (≈ 12.6 µM) | –
O=C1CC(c2ccccc2)=NN1c1cc(C(F)(F)F)nc2c(C(F)(F)F)cccc12 | 10 | 12.5 (≈ 29.5 µM) | – | 10 | 12.5 (≈ 29.5 µM) | 18 | 6.25 (≈ 14.8 µM) | 12 | 12.5 (≈ 29.5 µM) | –
O=C1CC(c2ccncc2)=NN1c1cc(C(F)(F)F)nc2c(C(F)(F)F)cccc12 | 10 | 12.5 (≈ 29.5 µM) | – | 10 | 12.5 (≈ 29.5 µM) | 20 | 6.25 (≈ 14.7 µM) | 12 | 12.5 (≈ 29.5 µM) | –
O=C(O)c1cn(C2CC2)c2cc(N3CCNCC3)c(F)cc2c1=O [CIPROFLOXACIN] | 24 | 3.12 (≈ 9.42 µM) | – | 28 | – | 26 | – | 31 | – | –
NNC(=O)c1ccncc1 [ISONIAZID] | – | – | 1.5 (≈ 0.206 µg/mL) | – | – | – | – | – | – | 95
CO[C@H]1/C=C/O[C@@]2(C)Oc3c(C)c(O)c4c(O)c(c(/C=N/N5CCN(C)CC5)c(O)c4c3C2=O)NC(=O)/C(C)=C\C=C\[C@H](C)[C@H](O)[C@@H](C)[C@@H](O)[C@@H](C)[C@H](OC(C)=O)[C@@H]1C [RIFAMPIN] | – | – | 0.5 (≈ 0.411 µg/mL) | – | – | – | – | – | – | 99
